Assay results published in ChEMBL document CHEMBL5131470, “Structure-activity and structure-property relationship studies of spirocyclic chromanes with antimalarial activity” (Bioorg Med Chem, 2022).
In brackets after ≈: the same amount, converted by molar mass.

Key:
[1] = Selectivity index, ratio of EC50 for cytotoxicity against human HepG2 cells to EC50 for antimalarial activity against chloroquine-resistant Plasmodium falciparum Dd2; format: toxicity, cell-based; conditions: read-out: Ratio EC50
Summary of the method: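 Human HepG2 hepatoma cells were seeded at 2,500 cells/well and grown 24 h. Serial dilutions of compound (0–40 μM) were then added for another 48 h. […] SI = EC50(HepG2)/EC50(Dd2).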

[2] = test system: Plasmodium falciparum; assay: Antimalarial activity against chloroquine-resistant Plasmodium falciparum Dd2 assessed as inhibition of parasite growth incubated for 72 hrs by SYBR green I-based DNA quantification assay; format: functional, organism-based; conditions: Dd2, 72 h
[3] = Cytotoxicity against human HepG2 cells assessed as reduction in cell viability incubated for 48 hrs by MTS assay; format: toxicity, cell-based
Summary of the method: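 HepG2 human hepatoma cells were seeded at 2,500 cells/well in 384-well plates and incubated 24 h. Serial compound dilutions (0–40 μM range) were added, then cells were incubated a further 48 h.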

[4] = Aqueous solubility of the compound at pH 6.5; conditions: aqueous solution
[5] = Octanol-water distribution coefficient, logD of the compound at pH 7.4 by HPLC-based analysis; format: physicochemical
[6] = test system: Plasmodium falciparum; assay: Antiplasmodial activity against artemisinin-resistant Plasmodium falciparum ARC08-022 assessed as inhibition of parasite growth incubated for 48 hrs by time zero-[3H]hypoxanthine incorporation assay; format: functional, organism-based
[7] = Aqueous solubility of the compound at pH 2 by HPLC analysis; format: physicochemical; conditions: aqueous solution
Summary of the method: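 Aqueous solubility was measured at pH 2.0 with an in-house HPLC assay. Values are reported as bins: ≤10 μM, 10–20 μM, 20–40 μM, 40–80 μM and ≥80 μM.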

[8] = Octanol-water distribution coefficient, logD of the compound at pH 3 by HPLC-based analysis; format: physicochemical
[9] = test system: Plasmodium falciparum; assay: Antiplasmodial activity against chloroquine-sensitive Plasmodium falciparum D6 assessed as inhibition of parasite growth incubated for 48 hrs by time zero-[3H]hypoxanthine incorporation assay; format: functional, organism-based

Compound	selectivity ratio [1]	EC50 [2] [nM]	EC50 at 48 h [3] [µM]	solubility [4] [µM]	logD [5]	EC50 [6] [nM]	solubility [7] [µM]	logD [8]	EC50 [9] [nM]
CCN1CCC2(CCc3ccc4c(c3O2)CCCC4)CC1	< 1	> 2500	5						
OC(CN1CCC2(CCc3ccc4ccccc4c3O2)CC1)c1ccc(F)c(F)c1 (stereo not given)	> 10.4	530	> 20	≤ 10	4	970	40 (≈ 16.4 µg/mL)	3.05	310
O=C1C[C@]2(CCCN(CCc3ccc(F)c(F)c3)C2)Oc2c1ccc1ccccc21	5.8	1840	10						
OC1CC2(CCN(CCc3ccc(F)c(F)c3)CC2)Oc2c1ccc1ccccc21 (stereo not given)	> 32.5	530	> 20	≥ 80	3.15		≥ 80	2.62	
c1ccc(CCCN2CCC3(CCc4ccc5ccccc5c4O3)CC2)cc1	> 45.6	1410	> 20						
CCN1CCC2(C=Cc3ccc4ccccc4c3O2)CC1	9.7	1140	12						
O=C1C[C@@]2(CCCNC2)Oc2c1ccc1ccccc21	9	630	5						
CCN1CCC2(CC1)CC(=O)c1ccc3ccccc3c1O2	4.7	> 2500	18	≥ 80	2.19		≥ 80	1.65	
O=C1CC2(CCN(CCC3CCCCC3)CC2)Oc2c1ccc1ccccc21	31.2	710	16	10 (≈ 3.78 µg/mL)	4.5		20 (≈ 7.55 µg/mL)	2.99	
CCN1CCC[C@@]2(CC(=O)c3ccc4ccccc4c3O2)C1	< 1.6	> 2500	8						
O=C1CC2(CCN(CC(O)c3ccc(F)c(F)c3)CC2)Oc2c1ccc1ccccc21 (stereo not given)	> 6.1	850	> 20	≤ 10	4.51		≥ 80	2.79	
OC1C[C@]2(CCCN(CCc3ccc(F)c(F)c3)C2)Oc2c1ccc1ccccc21 (stereo not given in full)	1.9	> 2500	6						
O=C1CC2(CCN(CC(O)c3ccc(Cl)c(Cl)c3)CC2)Oc2c1ccc1ccccc21 (stereo not given)		> 2500							
O=C1CC2(CCN(CCCc3ccccc3)CC2)Oc2c1ccc1ccccc21	> 36.5	480	> 20						
OC1CC2(CCN(CCc3ccccc3)CC2)Oc2c1ccc1ccccc21 (stereo not given)	> 68.9	320	> 20						
c1ccc2c3c(ccc2c1)CCC1(CCNCC1)O3	4	> 2500	> 20	20 (≈ 5.07 µg/mL)	2.33		40 (≈ 10.1 µg/mL)	1.97	
O=C1C[C@]2(CCCNC2)Oc2c1ccc1ccccc21	2.4	1200	4						
O[C@@H]1CC2(CCN(C[C@H](O)c3ccc(F)c(F)c3)CC2)Oc2c1ccc1ccccc21	16	1060	17						
O=C1CC2(CCNCC2)Oc2c1ccc1ccccc21	3.2	2270	7	≥ 80	1.78		≥ 80	1.48	
O[C@@H](CN1CCC2(CC1)C[C@H](O)c1ccc3ccccc3c1O2)c1ccc(F)c(F)c1	> 15	1290	> 20						
OC(CN1CCC2(CC1)CC(O)c1ccc3ccccc3c1O2)c1ccc(Cl)c(Cl)c1 (stereo not given)		1840							
O=C(Cc1ccc(F)c(F)c1)N1CCC2(CCc3ccc4ccccc4c3O2)CC1	< 1	> 2500	5		4.04			4.02	
O=C1CC2(CCN(C(=O)Cc3ccc(F)c(F)c3)CC2)Oc2c1ccc1ccccc21	< 3.6	> 2500	18	≤ 10	4.03			4	
O=C(CN1CCC2(CC1)CC(=O)c1ccc3ccccc3c1O2)c1ccc(F)c(F)c1	2.7	1300	4	40 (≈ 16.9 µg/mL)	1.82		40 (≈ 16.9 µg/mL)	1.52	
Fc1ccc(CCN2CCC3(C=Cc4ccc5ccccc5c4O3)CC2)cc1F	7.2	1980	13						
Fc1ccc(CCN2CCC3(CCc4ccc5ccccc5c4O3)CC2)cc1F	4	1910	> 20		4.51		20 (≈ 7.87 µg/mL)	3.29	

Compound	selectivity ratio [1]	EC50 [2] [nM]	EC50 at 48 h [3] [µM]	solubility [4] [µM]	logD [5]	EC50 [6] [nM]	solubility [7] [µM]	logD [8]	EC50 [9] [nM]
CCN1CCC2(CCc3ccc4ccccc4c3O2)CC1	> 52.1	550	> 20	≤ 10	2.88		≤ 10	2.17	
CCN1CCC[C@]2(CC(O)c3ccc4ccccc4c3O2)C1 (stereo not given in full)	> 7.6	> 2500	> 20						
O=C1C[C@@]2(CCCN(CCc3ccc(F)c(F)c3)C2)Oc2c1ccc1ccccc21	34.2	330	14						
CCN1CCC[C@]2(CC(=O)c3ccc4ccccc4c3O2)C1	1.3	> 2500	5						
O=C1CC2(CCN(CCc3ccccc3)CC2)Oc2c1ccc1ccccc21	14	530	8						
c1ccc(CCN2CCC3(CCc4ccc5ccccc5c4O3)CC2)cc1	> 9.6	2060	> 20						
OC1C[C@@]2(CCCN(CCc3ccc(F)c(F)c3)C2)Oc2c1ccc1ccccc21 (stereo not given in full)	> 34.5	610	> 20						
OC1CC2(CCN(CCCc3ccccc3)CC2)Oc2c1ccc1ccccc21 (stereo not given)	2	650	1						
OC1CC2(CCN(CCc3ccc(Cl)c(Cl)c3)CC2)Oc2c1ccc1ccccc21 (stereo not given)		2100				2010			1320
CCN1CCC2(CC1)CC(O)c1ccc3ccccc3c1O2 (stereo not given)	3.2	> 2500	16	20 (≈ 5.95 µg/mL)	1.88		20 (≈ 5.95 µg/mL)	1.51	
OC1CC2(CCNCC2)Oc2c1ccc1ccccc21 (stereo not given)	> 54.5	510	> 20	≤ 10	2.46		40 (≈ 10.8 µg/mL)	2.04	
c1ccc2c3c(ccc2c1)CCC1(CCN(CCC2CCCCC2)CC1)O3	1.1	1470	2		4.74		40 (≈ 14.5 µg/mL)		
CCN1CCC[C@@]2(CC(O)c3ccc4ccccc4c3O2)C1 (stereo not given in full)	> 28.8	630	> 20						
O[C@H](CN1CCC2(CC1)C[C@H](O)c1ccc3ccccc3c1O2)c1ccc(F)c(F)c1	11	1790	> 20						
OC1CC2(CCN(Cc3ccccc3)CC2)Oc2c1ccc1ccccc21 (stereo not given)	5.7	930	6						
O[C@H](CN1CCC2(CC1)C[C@@H](O)c1ccc3ccccc3c1O2)c1ccc(F)c(F)c1	< 7	> 2500	17						
c1ccc(CN2CCC3(CCc4ccc5ccccc5c4O3)CC2)cc1	4	> 2500	> 20						
O=C(CN1CCC2(CC1)CC(O)c1ccc3ccccc3c1O2)c1ccc(F)c(F)c1 (stereo not given)	< 6.7	> 2500	33	20 (≈ 8.47 µg/mL)	0.89		20 (≈ 8.47 µg/mL)	1.53	
O=C(Cc1ccc(F)c(F)c1)N1CCC2(CC1)CC(O)c1ccc3ccccc3c1O2 (stereo not given)	< 1	> 2500	5		2.46			2.04	
Fc1ccc(CCN2CCC3(CCc4ccc5c(c4O3)CCCC5)CC2)cc1F	4	> 2500	> 20						
C1=CC2(CCNCC2)Oc2c1ccc1ccccc21	> 45.6	490	> 20						
O=C(CN1CCC2(CCc3ccc4ccccc4c3O2)CC1)c1ccc(F)c(F)c1		> 2500	> 20	20 (≈ 8.15 µg/mL)			20 (≈ 8.15 µg/mL)		
c1cc2c(c3c1CCCC3)OC1(CCNCC1)CC2	4	> 2500	> 20						
O=C1CC2(CCN(CCc3ccc(Cl)c(Cl)c3)CC2)Oc2c1ccc1ccccc21		> 2500							
O=C1CC2(CCN(Cc3ccccc3)CC2)Oc2c1ccc1ccccc21	4	> 2500	11						
